A short description of data set [1]: Binding affinity to 5' and 3'-terminal G-tetrads of synthetic c-KIT2 G12T/G21T double mutant parallel G-quadruplex DNA in presence of 20 mM KCl solution by NMR spectroscopic analysis. In outline: (§1)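 1H NMR titration at 25 °C, 700 MHz, water-suppressed 1D spectra; DNA 0.2-0.5 mM strand in H2O/D2O 9:1. Myc22 in 25 mM KH2PO4, 70 mM KCl, 0.2 mM EDTA, pH 7.0; c-kit2 T12/T21 in 5 mM KH2PO4, 20 mM KCl, 0.2 mM EDTA, pH 6.8. Ligand in DMSO-d6 added stepwise into the tube; imino proton shifts followed.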

Data set [2] can be described thus: Binding affinity to 5' and 3'-terminal G-tetrads of synthetic MYC22 G14T/G23T double mutant G-quadruplex DNA in presence of 70 mM KCl solution by NMR spectroscopic analysis. In outline:
as §1

For data set [3], the system named is U2OS. Briefly: Cytotoxicity against human U2OS cells assessed as cell death after 24 hrs by microscopic analysis. In kind it is cell-based.
Data set [4] is described as follows: Induction of parallel G-quadruplex formation in synthetic unfolded c-KIT1 DNA assessed as increase in molar ellipticity after 10 mins by in absence of metal cation circular dichroism titration method. In outline:
(§2)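 CD titration without metal ions: unfolded oligonucleotide 12-15 µM in 50 mM Tris; ligand added in 0.5 equiv steps, spectrum recorded 10 min after each addition at 20 °C, 230-360 nm, 3 scans averaged.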

A short description of data set [5]: Binding affinity to synthetic telomere 23 parallel G-quadruplex DNA assessed as change in melting temperature at 4 mol equiv in presence of 100 mM KCl buffer by circular dichroism spectroscopic analysis. An outline of the steps: (§3)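 CD melting, 20-100 °C at 1 °C/min, signal at 264 (parallel), 290 (antiparallel) or 280 nm (duplex). G4 DNA 10 µM or duplex 15 µM, folded by heating at 90 °C 5 min and slow cooling, in 10 mM potassium phosphate (c-kit1, Tel23, Tel26) or lithium phosphate (Tel23-p, ds12) pH 7.0 with 100 mM KCl. Ligand 4 equiv; Tm by curve fit, ΔTm vs DNA alone; duplicate average.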
(In general: CD spectra are sensitive to the conformation of chiral molecules.)

A short description of data set [6]: Binding affinity to synthetic c-KIT2 G-quadruplex DNA assessed as change in melting temperature at 4 mol equiv in presence of 20 mM KCl buffer by circular dichroism spectroscopic analysis. In outline:
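CD melting as for other targets (20-100 °C, 1 °C/min, 10 µM folded G4, ligand 4 equiv), but in 5 mM potassium phosphate with 20 mM KCl; c-kit2 read at 264 nm as parallel G4. ΔTm from fitted Tm, duplicate average.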

Data set [7] in a line: Effect on synthetic telomere 23 parallel G-quadruplex DNA topology at 4 mol equiv by circular dichroism spectroscopic analysis. An outline of the steps:
(§4)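 CD spectra at 20 °C, 230-360 nm, 3 scans averaged, baseline subtracted; 10 µM G4 or 15 µM duplex in potassium- or lithium-phosphate pH 7.0 buffers with 100 mM KCl (c-kit2, c-myc: 5 mM potassium phosphate, 20 mM KCl); ligand 4 molar equiv added to folded DNA from 6 mM DMSO stock.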

Data set [8] deals with U2OS. Briefly: Cytotoxicity against human U2OS cells assessed as cell killing after 24 hrs by MTT assay. In kind it is functional, cell-based. In outline: (§5)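 U2OS and HCT116 in DMEM with 10% FBS, 1% L-glutamine, seeded at 40000 cells/ml; 24 h later exposed for 1 h or 24 h, then drug-free medium 1-2 days. MTT 1 h at 37 °C, DMSO solubilisation, absorbance 595 nm. IC50 by linear regression; two independent experiments in triplicate, mean ± SE.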
In general terms: Tetrazolium dyes change colour on reduction, which living cells bring about.

For another data set, the species on record is Homo sapiens. Nature of the data set: Binding affinity to human 5'-FAM/3'-TAMRA labeled telomere 21 G-quadruplex DNA assessed as increase in melting temperature by FRET assay. In outline: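 FRET melting screen in 60 mM potassium cacodylate pH 7.4, labelled probe 400 nM annealed at 85 °C for 10 min; ligands at various concentrations up to 20 µM, diluted from 10 mM DMSO stock via 10 mM HCl. Excitation 450-495 nm, emission 515-545 nm, 30-100 °C in 0.5 °C steps with 30 s hold; ΔTm by curve fitting, triplicate.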

Data set [9] can be described thus: Ratio of IC50 for human U2OS cells to stabilization of nuclear G-quadruplex DNA in human U2OS cells.
Data set [10] in a line: Binding affinity to synthetic c-KIT2 G-quadruplex DNA assessed as increase in thermal stability in presence of 20 mM KCl buffer by circular dichroism spectroscopic analysis. An outline of the steps: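 CD melting in 5 mM potassium phosphate, 20 mM KCl, 10 µM folded G4, heated 20-100 °C at 1 °C/min; ligand:DNA ratios 1:1, 2:1 and 4:1 compared; Tm from curve fit.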
Data set [11] has as its system U2OS. Nature of the data set: Stabilization of nuclear G-quadruplex DNA in human U2OS cells at 0.2 to 1 uM after 24 hrs by DAPI staining based immunofluorescence assay. It counts as cell-based. In outline:
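U2OS seeded at 100000 cells/ml, treated 24 h after seeding for 24 h; fixed methanol:acetic acid 3:1, 0.1% Triton X-100, 2% milk block. Stained with in-house His-purified BG4, anti-FLAG, Alexa 488 anti-rabbit; nuclei DAPI. Per-cell signal as corrected total cell fluorescence; Student's t test.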

Data set [12] is described as follows: Induction of parallel G-quadruplex formation in synthetic unfolded c-KIT2 DNA assessed as increase in molar ellipticity after 10 mins in absence of metal cation by circular dichroism titration method. An outline of the steps: as §2
Data set [13] is described as follows: Effect on synthetic c-MYC G-quadruplex DNA topology at 4 mol equiv by circular dichroism spectroscopic analysis. An outline of the steps:
as §4

Data set [14] can be described thus: Binding affinity to synthetic telomere 26 G-quadruplex DNA assessed as change in melting temperature at 4 mol equiv in presence of 100 mM KCl buffer by circular dichroism spectroscopic analysis. In outline:
as §3

Data set [15] is described as follows: Effect on synthetic c-KIT1 G-quadruplex DNA topology at 4 mol equiv by circular dichroism spectroscopic analysis. An outline of the steps: as §4
A short description of data set [16]: Binding affinity to synthetic self-complementary DNA 12-mer duplex assessed as change in melting temperature at 4 mol equiv in presence of 100 mM KCl buffer by circular dichroism spectroscopic analysis. In outline:
as §3

Data set [17] deals with U2OS. Nature of the data set: Cytotoxicity against human U2OS cells assessed as cell killing after 1 hr by MTT assay. In kind it is functional, cell-based. In outline:
as §5

Data set [18] can be described thus: Induction of G-quadruplex formation in synthetic unfolded telomere 23 DNA assessed as increase in molar ellipticity after 10 mins in absence of metal cation by circular dichroism titration method. An outline of the steps: as §2
Data set [19] in a line: Cytotoxicity against human HCT116 cells assessed as cell killing after 24 hrs by MTT assay. It counts as functional, cell-based. As to conditions: HCT-116, 24 h. An outline of the steps: as §5
Data set [20] in a line: Binding affinity to human 5'-FAM/3'-TAMRA labeled telomere 21 parallel G-quadruplex DNA (unknown origin) assessed as change in melting temperature at 4:1 ligand:DNA ratio in presence of 100 mM KCl buffer by FRET assay. An outline of the steps: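 FRET melting of FAM/TAMRA-labelled G4 oligos (400 nM, annealed 85 °C 10 min) with ligand at 4 equiv, same buffers as CD (20 mM KCl for c-kit2 and c-myc; 100 mM KCl for telomeric parallel form, annealed at high concentration). Excitation 450-495 nm, emission 515-545 nm, read every 0.5 °C over 30-100 °C; ΔTm by curve fit; duplicate runs averaged.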

Active and inactive are the calls of the source. The calls are words filed in the database; no cut-off is given here.

As a reminder, the ΔTm is the shift of the melting midpoint relative to a reference. What is called IC50 is the midpoint of a concentration-inhibition curve. Regarding `Br.O=Cc1c(-c2ccccc2)nc2n1ccc1nc(-c3ccccc3)c(/C=N/NC3=NCCN3)n12`, the outcome (in data set [1]; in data set [2]; in the data set filed under Homo sapiens; with U2OS [11]) was Active. In addition, the Activity result in the data set on U2OS [3] is “Non-toxic”; in data set [10], “Dose-dependent effect”. For the same compound, the result in data set [4], in data set [7], in data set [12], in data set [13], in data set [15] and in data set [18] was inactive. Besides, the ΔTm in data set [5] was 9.1 °C; in data set [6], 9.5 °C; in [14], -3 °C; in data set [16], -0.8 °C; in data set [20] it was 7 °C. For the same compound, the IC50 is 845 nM in the data set with U2OS [8], 5.73 µM in the data set on U2OS [17] and 407 nM in data set [19]. Further, the Ratio in [9] was 4.

The record behind these values is ChEMBL document CHEMBL3826876, “Toward the Development of Specific G-Quadruplex Binders: Synthesis, Biophysical, and Biological Studies of New Hydrazone Derivatives” (J Med Chem, 2016).
